The values below come from ChEMBL document CHEMBL3351402, “An efficient synthesis and biological screening of benzofuran and benzo[d]isothiazole derivatives for Mycobacterium tuberculosis DNA GyrB inhibition” (Bioorg Med Chem, 2014).

In brackets after ≈: the same amount, converted by molar mass.

Series [1] has as its target DNA gyrase subunit A/DNA gyrase subunit B (Mycobacterium tuberculosis (strain ATCC 25618 / H37Rv), UniProt P9WG45+P9WG47). Kind of series: Inhibition of Mycobacterium tuberculosis DNA gyrase using relaxed pBR322 as substrate after 30 mins by supercoiling assay.
Series [2] relates to Mycobacterium tuberculosis. Kind of series: Antimicrobial activity against Mycobacterium tuberculosis H37Rv after 7 days by MABA assay. The format is functional. The settings on record: 168 h. A digest of the protocol:
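M. tuberculosis H37Rv inoculum from fresh LJ medium, resuspended in 7H9 broth (0.1% casitone, 0.5% glycerol, OADC), adjusted to McFarland No. 1 and diluted 1:20. Serial two-fold drug dilutions in 7H9-S. Drug-free and sterile controls. Incubated 7 days at 37 °C, then Alamar blue added and plates re-incubated overnight. MIC = lowest concentration preventing the blue-to-pink change.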
(Resazurin is reduced to fluorescent resorufin, in cell work by metabolically active cells.)

Series [3] deals with DNA gyrase subunit B (Mycobacterium smegmatis) (UniProt P0C559). Kind of series: Inhibition of purified Mycobacterium smegmatis GyrB ATPase activity at 50 to 100 uM after 100 mins by ATPase assay. The settings on record: Mycolicibacterium smegmatis. An outline of the steps: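 M. smegmatis GyrB expressed in BL21(DE3)pLysS, IPTG-induced (0.1 mM final), then Ni-NTA purified. Started with MgCl2, 100 min at room temperature. Released phosphate read at 635 nm.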
Sequence of DNA gyrase subunit B (Mycobacterium smegmatis) (P0C559 2-675 limits assumed): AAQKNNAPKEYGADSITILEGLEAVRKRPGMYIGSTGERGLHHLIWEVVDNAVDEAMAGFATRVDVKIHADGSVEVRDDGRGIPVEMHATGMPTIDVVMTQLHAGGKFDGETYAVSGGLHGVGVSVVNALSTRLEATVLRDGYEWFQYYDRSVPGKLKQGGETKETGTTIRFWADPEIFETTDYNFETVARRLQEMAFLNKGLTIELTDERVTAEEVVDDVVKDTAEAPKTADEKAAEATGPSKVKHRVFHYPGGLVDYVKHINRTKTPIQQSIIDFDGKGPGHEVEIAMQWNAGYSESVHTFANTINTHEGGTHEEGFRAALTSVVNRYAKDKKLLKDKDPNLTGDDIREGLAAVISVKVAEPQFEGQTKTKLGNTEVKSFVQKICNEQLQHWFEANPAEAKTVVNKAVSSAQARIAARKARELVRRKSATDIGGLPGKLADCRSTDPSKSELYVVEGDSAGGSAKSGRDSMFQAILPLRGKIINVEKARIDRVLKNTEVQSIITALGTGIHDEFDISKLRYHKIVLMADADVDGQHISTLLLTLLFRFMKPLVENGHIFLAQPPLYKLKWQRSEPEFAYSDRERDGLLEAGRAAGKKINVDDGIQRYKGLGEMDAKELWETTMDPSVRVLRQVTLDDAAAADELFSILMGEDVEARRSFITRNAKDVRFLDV

Series [4] can be described thus: Cytotoxicity against mouse RAW264.7 cells assessed as reduction in cell viability at 100 uM after 72 hrs by MTT assay. It is filed as cell-based. The settings on record: read-out: INH. An outline of the steps: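 RAW 264.7 mouse macrophages exposed to compound at 100 µM for 72 h. Viability measured by MTT conversion to formazan, with absorbance at 560 nm after 10 min incubation. Reported as percent inhibition.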
(Tetrazolium assays rely on reduction of a dye to a coloured formazan, in cell work by metabolically active cells.)

In the next series the target is DNA gyrase subunit B (Mycobacterium smegmatis, UniProt P0C559). Kind of series: Inhibition of purified Mycobacterium smegmatis GyrB at 50 to 100 uM after 100 mins by ATPase assay. Also noted: species or system Mycolicibacterium smegmatis.
Sequence of DNA gyrase subunit B (P0C559 whole entry): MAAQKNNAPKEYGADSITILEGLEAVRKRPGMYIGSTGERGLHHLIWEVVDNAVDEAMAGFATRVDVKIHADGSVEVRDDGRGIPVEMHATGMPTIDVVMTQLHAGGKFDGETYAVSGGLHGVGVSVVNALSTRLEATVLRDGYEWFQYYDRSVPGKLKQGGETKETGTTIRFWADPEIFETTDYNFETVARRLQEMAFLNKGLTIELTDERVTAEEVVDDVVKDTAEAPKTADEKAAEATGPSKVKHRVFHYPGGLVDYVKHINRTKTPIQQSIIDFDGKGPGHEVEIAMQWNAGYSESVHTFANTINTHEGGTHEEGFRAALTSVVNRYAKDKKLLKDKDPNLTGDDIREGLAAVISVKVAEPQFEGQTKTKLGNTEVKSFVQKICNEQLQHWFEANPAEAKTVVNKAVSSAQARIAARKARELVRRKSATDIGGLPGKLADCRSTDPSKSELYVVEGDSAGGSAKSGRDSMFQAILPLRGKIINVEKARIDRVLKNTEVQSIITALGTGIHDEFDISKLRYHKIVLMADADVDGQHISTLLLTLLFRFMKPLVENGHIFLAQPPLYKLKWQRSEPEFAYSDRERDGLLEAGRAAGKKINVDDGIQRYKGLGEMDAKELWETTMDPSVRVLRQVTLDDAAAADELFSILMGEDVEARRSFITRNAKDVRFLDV
Series [5] concerns the target DNA gyrase subunit A/DNA gyrase subunit B (Mycobacterium tuberculosis (strain ATCC 25618 / H37Rv)) (UniProt P9WG45+P9WG47). The experiment in a line: Binding affinity to Mycobacterium tuberculosis DNA gyrase by differential scanning fluorimetry. A digest of the protocol: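 Thermal shift assay with native GyrB protein. Reaction of 15 µL: assay buffer (50 mM Tris pH 7.4, 1 mM EDTA, 5 mM DTT), GyrB protein (1.5 mg/mL) and Sypro orange dye (1:100). Heated stepwise from 25 °C to 100 °C at 0.6 °C/min. Tm read from dye fluorescence. Shift in Tm of the ligand complex compared with the native protein Tm.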
For orientation: Differential scanning fluorimetry follows unfolding on heating by fluorescence.

As a reminder, the IC50 is the point on the concentration scale where inhibition reaches its midpoint. Broadly, the MIC is the least concentration at which growth counts as inhibited. Read a high MIC as weaker potency. The inhibition is how much of the control response was suppressed. A lower inhibition goes with a response near the control.

Sequence of DNA gyrase subunit A/DNA gyrase subunit B (P9WG45 whole entry): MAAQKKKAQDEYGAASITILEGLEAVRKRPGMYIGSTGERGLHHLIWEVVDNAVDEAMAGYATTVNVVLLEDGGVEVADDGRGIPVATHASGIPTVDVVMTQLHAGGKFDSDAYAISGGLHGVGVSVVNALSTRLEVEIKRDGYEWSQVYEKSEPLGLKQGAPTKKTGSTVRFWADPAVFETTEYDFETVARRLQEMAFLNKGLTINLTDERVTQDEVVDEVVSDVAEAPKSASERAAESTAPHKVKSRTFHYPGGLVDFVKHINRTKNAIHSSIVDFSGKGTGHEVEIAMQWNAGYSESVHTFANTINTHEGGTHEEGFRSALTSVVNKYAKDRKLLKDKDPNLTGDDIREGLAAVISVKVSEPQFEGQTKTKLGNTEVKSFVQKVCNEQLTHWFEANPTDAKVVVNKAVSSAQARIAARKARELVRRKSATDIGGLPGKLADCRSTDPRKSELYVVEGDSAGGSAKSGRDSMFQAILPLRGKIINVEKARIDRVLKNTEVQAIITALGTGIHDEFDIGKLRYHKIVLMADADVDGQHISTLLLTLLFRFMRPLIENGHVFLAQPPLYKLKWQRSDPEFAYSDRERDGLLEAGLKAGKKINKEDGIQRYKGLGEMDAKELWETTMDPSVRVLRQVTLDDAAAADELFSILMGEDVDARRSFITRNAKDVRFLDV
Sequence of DNA gyrase subunit A/DNA gyrase subunit B (P9WG47 whole entry): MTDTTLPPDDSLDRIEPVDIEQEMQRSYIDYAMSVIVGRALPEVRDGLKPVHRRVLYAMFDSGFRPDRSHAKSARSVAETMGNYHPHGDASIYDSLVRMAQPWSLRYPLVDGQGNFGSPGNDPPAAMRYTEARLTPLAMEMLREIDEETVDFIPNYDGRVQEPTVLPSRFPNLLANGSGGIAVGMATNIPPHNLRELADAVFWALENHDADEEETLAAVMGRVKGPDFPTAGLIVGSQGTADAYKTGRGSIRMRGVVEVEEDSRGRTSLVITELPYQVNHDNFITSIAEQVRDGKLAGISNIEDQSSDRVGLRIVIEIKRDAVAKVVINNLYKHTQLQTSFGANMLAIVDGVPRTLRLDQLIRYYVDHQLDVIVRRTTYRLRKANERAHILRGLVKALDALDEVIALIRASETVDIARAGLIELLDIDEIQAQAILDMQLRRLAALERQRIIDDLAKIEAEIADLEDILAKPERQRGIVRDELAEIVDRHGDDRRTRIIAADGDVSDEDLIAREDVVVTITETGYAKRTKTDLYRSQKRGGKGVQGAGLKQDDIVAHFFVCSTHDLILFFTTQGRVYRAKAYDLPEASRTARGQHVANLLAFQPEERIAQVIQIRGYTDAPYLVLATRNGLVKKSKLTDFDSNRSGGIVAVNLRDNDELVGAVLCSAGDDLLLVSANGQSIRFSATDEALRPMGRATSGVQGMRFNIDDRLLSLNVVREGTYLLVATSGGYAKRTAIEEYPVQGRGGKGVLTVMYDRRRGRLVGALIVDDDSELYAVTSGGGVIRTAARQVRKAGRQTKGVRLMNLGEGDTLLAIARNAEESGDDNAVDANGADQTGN

Take `CCOC(=O)c1cc2cc(N3CCN(C(=O)Nc4ccc([N+](=O)[O-])cc4)CC3)ccc2o1`: the IC50 in series [1] came to 2.93 µM; on DNA gyrase subunit B, 5.07 µM. In series [2], it took 16.3 µM (≈ 7.15 µg/mL) to inhibit growth (MIC). This molecule returned an inhibition in series [3] of more than 60%. In addition, in series [4], the cytotoxicity at 72 h, 100 µM was 19.6%.
Turning to `CCOC(=O)c1cc2cc(N3CCN(C(=S)NCc4ccc(Cl)cc4)CC3)ccc2o1`, the IC50 in series [1] came to 11.3 µM; on DNA gyrase subunit B, 29.9 µM. The MIC in series [2] was 62 µM (≈ 28.4 µg/mL). In series [4], the cytotoxicity at 72 h, 100 µM was 41.5%.
In the case of `O=C(NCc1ccc(Cl)cc1)N1CCN(c2nsc3ccccc23)CC1`, the results for the IC50 (in series [1]; at DNA gyrase subunit B) were 3.55 µM and 6.88 µM, respectively. The same molecule returned an MIC in series [2] of 14.1 µM (≈ 5.46 µg/mL). In addition, the inhibition in series [3] is more than 60%. In addition, the cytotoxicity at 72 h, 100 µM in series [4] stood at 29.1%.
The matching figures for `CCOC(=O)c1cc2cc(N3CCN(C(=O)Nc4ccc(OC)cc4)CC3)ccc2o1`: 7.33 µM, 8.19 µM, 4.24 µM (≈ 1.8 µg/mL), more than 60% and 19.9%.
The matching figures for `CCOC(=O)c1cc2cc(N3CCN(C(=O)Nc4ccc(C(C)=O)cc4)CC3)ccc2o1`: 3.55 µM, 7.86 µM, 83.5 µM (≈ 36.4 µg/mL), more than 60% and 21.6%.
Regarding `CC(=O)c1ccc(NC(=S)N2CCN(c3nsc4ccccc34)CC2)cc1`, the IC50 stood at 8.4 µM in series [1] and 11.1 µM against DNA gyrase subunit B. The lowest concentration to inhibit growth in series [2] (MIC) was 13.8 µM (≈ 5.48 µg/mL). In series [4], the cytotoxicity at 72 h, 100 µM was 40.7%.
The matching figures for `CCOC(=O)c1cc2cc(N3CCN(C(=O)Nc4ccc(Cl)cc4)CC3)ccc2o1`: 18.2 µM, 20.7 µM, 16.8 µM (≈ 7.17 µg/mL) and 19.2%.
The matching figures for `S=C(NCc1ccc(Cl)cc1)N1CCN(c2nsc3ccccc23)CC1`: 4.4 µM, 11.3 µM, 6.82 µM (≈ 2.75 µg/mL) and 25.9%.
The matching figures for `CCOC(=O)c1cc2cc(N3CCN(C(=S)Nc4ccc(Cl)cc4)CC3)ccc2o1`: 13.2 µM, 35.2 µM, 16.1 µM (≈ 7.13 µg/mL) and 30%.
For the molecule `CCOC(=O)c1cc2cc(N3CCN(C(=S)NCc4ccccc4)CC3)ccc2o1`, the IC50 in series [1] came out at 9.1 µM; at DNA gyrase subunit B, 20.4 µM. Further, inhibition of growth in series [2] (MIC) required 33.9 µM (≈ 14.4 µg/mL). For the same molecule, in series [4], the cytotoxicity at 72 h, 100 µM turned out to be 45.8%.
The matching figures for `CCOC(=O)c1cc2cc(N3CCN(C(=O)Nc4ccccc4)CC3)ccc2o1`: 7.14 µM, 16.9 µM, 92.6 µM (≈ 36.4 µg/mL) and 21.3%.
Turning to `O=[N+]([O-])c1ccc(NC(=S)N2CCN(c3nsc4ccccc34)CC2)cc1`, the IC50 worked out at 0.83 µM in series [1] and 1.81 µM at DNA gyrase subunit B. Further, inhibition of growth in series [2] (MIC) required 13.7 µM (≈ 5.48 µg/mL). In series [3], this molecule yielded an inhibition of more than 60%. In addition, the cytotoxicity at 72 h, 100 µM in series [4] turned out to be 27.6%.
Turning to `CCOC(=O)c1cc2cc(N3CCN(C(=S)Nc4ccc(C(C)=O)cc4)CC3)ccc2o1`, the IC50 in series [1] is 16.9 µM; at DNA gyrase subunit B, 27.3 µM. In addition, in series [2], the lowest concentration to inhibit growth (MIC) was 31.5 µM (≈ 14.2 µg/mL). For the same molecule, the cytotoxicity at 72 h, 100 µM in series [4] stood at 21.2%.
Turning to `CC1COc2c(N3CCN(C)CC3)c(F)cc3c(=O)c(C(=O)O)cn1c23` (stereo not given) [OFLOXACIN], the MIC in series [2] amounted to 2.16 µM (≈ 0.781 µg/mL).
`O=C(Nc1ccccc1)N1CCN(c2nsc3ccccc23)CC1`: the IC50 was 4.59 µM in series [1] and 19.9 µM at DNA gyrase subunit B. Further, in series [2], the MIC was found to be 68.9 µM (≈ 23.3 µg/mL). For the same molecule, the cytotoxicity at 72 h, 100 µM in series [4] stood at 27%.
For `CCOC(=O)c1cc2cc(N3CCN(C(=O)NCc4ccccc4)CC3)ccc2o1`, the IC50 in series [1] came to 3.12 µM; at DNA gyrase subunit B, 4.32 µM. The molecule further came in with an MIC in series [2] of 35.5 µM (≈ 14.4 µg/mL). Also, in series [3], the inhibition is more than 60%. Besides, the cytotoxicity at 72 h, 100 µM in series [4] was 40.9%.
The matching figures for `O=C(NCc1ccccc1)N1CCN(c2nsc3ccccc23)CC1`: 1.18 µM, 2.36 µM, 1.9 µM (≈ 0.67 µg/mL), more than 60% and 30.2%.
In the case of `COc1ccc(NC(=S)N2CCN(c3nsc4ccccc34)CC2)cc1`, the IC50 is 1.05 µM in series [1] and 2.86 µM against DNA gyrase subunit B. This molecule also yielded an MIC in series [2] of 3.54 µM (≈ 1.36 µg/mL). Further, the inhibition in series [3] was more than 60%. The cytotoxicity at 72 h, 100 µM in series [4] turned out to be 19%.
Consider `COc1ccc(NC(=O)N2CCN(c3nsc4ccccc34)CC2)cc1`, for which the IC50 in series [1] worked out at 12.2 µM; at DNA gyrase subunit B it was 26.2 µM. It took 14.7 µM (≈ 5.42 µg/mL) to inhibit growth in series [2] (MIC). Further, the cytotoxicity at 72 h, 100 µM in series [4] was 37.6%.
As to `CCOC(=O)c1cc2cc(N3CCN(C(=O)NCc4ccc(Cl)cc4)CC3)ccc2o1`, the IC50 in series [1] is 1.61 µM; against DNA gyrase subunit B it was 2.97 µM. Besides, the MIC in series [2] came to 64.6 µM (≈ 28.6 µg/mL). Further, the inhibition in series [3] is more than 60%. Further, the cytotoxicity at 72 h, 100 µM in series [4] was 21.6%.
For the molecule `O=C(Nc1ccc([N+](=O)[O-])cc1)N1CCN(c2nsc3ccccc23)CC1`, the IC50 is 12.2 µM in series [1] and 27.1 µM on DNA gyrase subunit B. For the same molecule, the lowest concentration to inhibit growth in series [2] (MIC) was 28.5 µM (≈ 10.9 µg/mL). In addition, the cytotoxicity at 72 h, 100 µM in series [4] was 20.9%.
The matching figures for `CC(=O)c1ccc(NC(=O)N2CCN(c3nsc4ccccc34)CC2)cc1`: 9.51 µM, 29.3 µM, 28.7 µM (≈ 10.9 µg/mL) and 20.2%.
In the case of `CCOC(=O)c1cc2cc(N3CCN(C(=S)Nc4ccc(OC)cc4)CC3)ccc2o1`, the values for the IC50 (in series [1]; at DNA gyrase subunit B) were 19.8 µM and 24.4 µM, respectively. It took 16.2 µM (≈ 7.14 µg/mL) to inhibit growth in series [2] (MIC). Also, the cytotoxicity at 72 h, 100 µM in series [4] was found to be 20.6%.
Turning to `S=C(Nc1ccc(Cl)cc1)N1CCN(c2nsc3ccccc23)CC1`, the IC50 was 4.21 µM in series [1] and 9.32 µM against DNA gyrase subunit B. In series [2], this molecule displayed an MIC of 3.51 µM (≈ 1.37 µg/mL). Besides, the inhibition in series [3] was more than 60%. Besides, the cytotoxicity at 72 h, 100 µM in series [4] came to 44.2%.
With `O=C(Nc1ccc(Cl)cc1)N1CCN(c2nsc3ccccc23)CC1`, the IC50 stood at 0.42 µM in series [1] and 1.77 µM against DNA gyrase subunit B. Besides, in series [2], the MIC is 3.44 µM (≈ 1.28 µg/mL). In addition, the inhibition in series [3] was more than 60%. Also, the cytotoxicity at 72 h, 100 µM in series [4] was determined as 20.3%. For the same molecule, in series [5], the Tm was determined as 46.1 °C.
`S=C(Nc1ccccc1)N1CCN(c2nsc3ccccc23)CC1`: the concentration for half-maximal inhibition (IC50) in series [1] stood at 3.9 µM; at DNA gyrase subunit B it was 9.14 µM. Besides, in series [2], 15.2 µM (≈ 5.4 µg/mL) was the least that counted as inhibitory (MIC). The molecule also returned an inhibition in series [3] of more than 60%. The cytotoxicity at 72 h, 100 µM in series [4] came out at 39.3%.
As for `NNC(=O)c1ccncc1` [ISONIAZID], the MIC in series [2] came out at 0.66 µM (≈ 0.0905 µg/mL).
On the same count and under the same terms, the same measure for `CC[C@@H](CO)NCCN[C@@H](CC)CO` [ETHAMBUTOL]: 0.66 µM (≈ 0.135 µg/mL).
With `CCOC(=O)c1cc2cc(N3CCN(C(=S)Nc4ccccc4)CC3)ccc2o1`, the IC50 in series [1] was 7.2 µM; on DNA gyrase subunit B it was 15.6 µM. Besides, the MIC in series [2] worked out at 35.3 µM (≈ 14.4 µg/mL). Further, in series [4], the cytotoxicity at 72 h, 100 µM was 22.9%.
The matching figures for `S=C(NCc1ccccc1)N1CCN(c2nsc3ccccc23)CC1`: more than 25 µM, 46 µM, 14.7 µM (≈ 5.42 µg/mL) and 19.1%.
Take `CCOC(=O)c1cc2cc(N3CCN(C(=S)Nc4ccc([N+](=O)[O-])cc4)CC3)ccc2o1`: the values for the IC50 (in series [1]; at DNA gyrase subunit B) were 10.6 µM and 12.9 µM, respectively. Also, in series [2], 62.6 µM (≈ 28.4 µg/mL) was the least that counted as inhibitory (MIC). This molecule also showed an inhibition in series [3] of more than 60%. Besides, in series [4], the cytotoxicity at 72 h, 100 µM came to 25.8%.
The molecule `CO[C@H]1/C=C/O[C@@]2(C)Oc3c(C)c(O)c4c(O)c(c(/C=N/N5CCN(C)CC5)c(O)c4c3C2=O)NC(=O)/C(C)=C\C=C\[C@H](C)[C@H](O)[C@@H](C)[C@@H](O)[C@@H](C)[C@H](OC(C)=O)[C@@H]1C` [RIFAMPIN] yielded an MIC in series [2] of 0.23 µM (≈ 0.189 µg/mL).
